{"data": "Experimental data pooled from the literature", "target": "Receptor tyrosine-protein kinase erbB-4 (ERBB4, Homo sapiens, UniProt Q15303)", "note": "Compare with care: the assays were run in different laboratories."}
{"SMILES": "Cn1cc(-c2cccc(N3CCc4c(sc5c4CC(C)(C)C5)C3=O)c2CO)cc(Nc2ccncn2)c1=O", "assay": "enzyme activity, inhibitor", "conditions": "1 µM", "quantity": "inhibition", "result": "0%"}
{"SMILES": "Cc1nn(C)cc1-c1nc2c(N3CCN(Cc4ccc(Cl)cc4)CC3)c(Cl)cnc2[nH]1", "assay": "binding, competition with immobilised ligand", "conditions": "1 µM", "quantity": "remaining binding", "result": "100%"}
{"SMILES": "CC(C)(C)c1cc(C=C(C#N)C#N)cc(Br)c1O", "assay": "enzyme activity, inhibitor", "conditions": "0.5 µM", "quantity": "remaining activity", "result": "94%"}
{"SMILES": "C#Cc1n[nH]c2c(-c3cn([C@@H](C)c4ccccn4)c(=O)[nH]c3=O)cc(F)cc12", "assay": "enzyme activity, inhibitor", "conditions": "0.1 µM", "quantity": "inhibition", "result": "-15.6%"}
{"SMILES": "O=c1[nH]c2ccccc2n1C1CCN(Cc2ccc(-c3[nH]c4cc5ncnc5cc4nc3-c3ccccc3)cc2)CC1", "assay": "cell-free assay", "conditions": "0.5 µM", "quantity": "remaining signal", "result": "105%"}
{"SMILES": "Cn1cc(-c2cc(F)cc(N3CCn4c(cc5c4CCCC5)C3=O)c2CO)cc(Nc2ccc(N3CCN(C4COC4)CC3)cn2)c1=O", "assay": "enzyme activity, inhibitor", "conditions": "0.1 µM", "quantity": "inhibition", "result": "8%"}
{"SMILES": "COc1cc(Nc2ncc(F)c(Nc3ccc4c(n3)NC(=O)C(C)(C)O4)n2)cc(OC)c1OC", "assay": "binding, competition with immobilised ligand", "conditions": "10 µM", "quantity": "inhibition", "result": "89%"}
{"SMILES": "Cn1cncc1[C@@](O)(COc1ccc(C#N)cc1-c1ccc(OC(F)(F)F)cc1)c1ccc(C#N)cc1", "assay": "cell-free assay, competition with immobilised ligand", "conditions": "1 µM", "quantity": "remaining binding", "result": "100%"}
{"SMILES": "Nc1ncc(-c2nc(N3CCOCC3)nc(N3CCOCC3)n2)c(C(F)F)n1", "assay": "binding, competition with immobilised ligand", "conditions": "10 µM", "quantity": "remaining binding", "result": "60%"}
{"SMILES": "N#CC1(c2ccccn2)CCN(Cc2cc(C(=O)O)c(=O)n3ccccc23)CC1", "assay": "cell-free assay, competition with immobilised ligand", "conditions": "1 µM", "quantity": "remaining binding", "result": "72%"}
{"SMILES": "C#Cc1n[nH]c2c(-c3cn([C@@H](C)c4ccccc4)c(=O)[nH]c3=O)cc(F)cc12", "assay": "enzyme activity, inhibitor", "conditions": "0.1 µM", "quantity": "inhibition", "result": "-16.5%"}
{"SMILES": "COc1ncccc1-c1cnn2ccc(N3CCN(C(=O)OC(C)C)CC3)nc12", "assay": "binding, competition with immobilised ligand", "conditions": "1 µM", "quantity": "remaining binding", "result": "100%"}
